Measurements: ChEMBL document CHEMBL1128514, “9-substituted acridine derivatives with long half-life and potent antitumor activity: synthesis and structure-activity relationships” (J Med Chem, 1995)
Where “and” joins values, the source holds several entries; their conditions need not be identical. Equal entries are not always repeated.

Tests used:
[1] = target: DNA topoisomerase II (Homo sapiens, UniProt P11388+Q02880); assay: In vitro 50% inhibition of topoisomerase II mediated k-DNA decatenation; type: protein assay
[2] = test system: HL-60; assay: In vitro cytotoxicity against human leukemic HL-60 cell line.; type: functional, cell-based
In short: (§1)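 Growth inhibition over 72 h by XTT tetrazolium microculture assay with phenazine methosulfate-XTT for 6 h at 37 °C. Absorbance read at 450 and 630 nm. Six to seven concentrations per compound; IC50 from median-effect plot.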

[3] = species on record: Mus musculus; assay: Average tumor volume of the Lewis lung carcinoma; type: functional
In short: (§2)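 BD2F1 female mice, 19-21 g, given subcutaneous 0.2 mL solid tumor brei; dosed ip in DMSO daily for 5 days from day 3 (AHMA 7.5-10 mg/kg, VP-16 10, m-AMSA 5 mg/kg). Tumor volume on day 14 as length × width × width/2 (mm3), expressed as T/C versus untreated. Five mice per dose; DMSO-only group included; two experiments.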

[4] = test system: Mus musculus; assay: The compound (7.5 mg/kg, ip) was tested for change in average weight of BDF2 mice bearing B16 melanoma.; type: functional
In short: (§3)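 BD2F1 female mice, 19-21 g, carrying subcutaneous tumor brei (0.2 mL); compounds in DMSO given ip once daily × 5 starting day 3. Average body weight change (g) taken on day 14. Five mice per dose; untreated and DMSO-vehicle controls.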

[5] = test system: Mus musculus; assay: The compound ( ip) was tested for change in average weight of BDF2 mice bearing E0771 mammary adenocarcinoma.
[6] = test system: Mus musculus; assay: The compound (10 mg/kg, ip) was tested for change in average weight of BDF2 mice bearing B16 melanoma.
[7] = species on record: Mus musculus; assay: Average tumor volume of the E0771 mammary adenocarcinoma,; type: functional; in short: as §2
[8] = test system: Mus musculus; assay: The compound (7.5 mg/kg, ip) was tested for change in average weight of BDF2 mice bearing E0771 mammary adenocarcinoma; type: functional; in short: as §3
[9] = test system: Mus musculus; assay: The compound (10 mg/kg, ip) was tested for change in average weight of BDF2 mice bearing Lewis lung carcinoma.
[10] = test system: Mus musculus; assay: The compound (7.5 mg/kg, ip) was tested for change in average weight of BDF2 mice bearing Lewis lung carcinoma.; type: functional; in short: as §3
[11] = species on record: Mus musculus; assay: Average tumor volume of the B-16 melanoma; type: functional; in short: as §2
[12] = test system: CCRF S-180; assay: The compound was tested for the cytotoxicity against S180 cell lines; type: functional, cell-based; details: Mus musculus; in short: as §1
[13] = test system: L1210; assay: The compound was tested for the cytotoxicity against L1210 cell lines; type: functional, cell-based; details: Mus musculus; in short: as §1
[14] = The compound was tested for the cytotoxicity DC-3F cell lines; type: functional, cell-based; details: Cricetulus griseus, DC3F
[15] = test system: CEM-VLB; assay: The compound was tested for the cytotoxicity against human leukemic CEM/VBL cell lines; type: functional, cell-based
[16] = test system: CEM-VM1; assay: The compound was tested for the cytotoxicity against human leukemic CEM/VM-1 cell lines; type: functional, cell-based
[17] = test system: CCRF-CEM; assay: The compound was tested for the cytotoxicity against human leukemic CCRF-CEM cell lines; type: functional, cell-based
[18] = test system: DC3F/AD-II; assay: The compound was tested for the cytotoxicity against human leukemic DC-3F/ADII cell lines, activity is expressed as IC50 values.; type: functional, cell-based; details: Cricetulus griseus

Structure (SMILES)	IC50 [1]	IC50 [2]	IC50 [13]	other results
COc1ccc2c(Sc3ccc(CO)cc3)c3ccccc3nc2c1	50000 nM	1830 nM	–	–
COc1ccc2c(Oc3ccc(COC(=O)NC(C)C)cc3)c3ccccc3nc2c1	> 100000 nM	420 nM	–	–
Cl.Nc1cc(CO)cc(Nc2c3ccccc3nc3ccccc23)c1	–	25 nM	–	T/C [3]: 0.55 and 0.23; AWC [4]: -0.3 g; AWC [5]: 0.6 g; AWC [6]: -1.9 g; T/C [7]: 0.13 and 0.14; AWC [8]: 0.6 g; AWC [9]: -0.4 g; AWC [10]: 0.1 g; T/C [11]: 0.23 and 0.18
CNC(=O)OCc1ccc(Sc2c3ccccc3nc3cc(OC)ccc23)cc1	> 100000 nM	2710 nM	–	–
CNC(=O)OCc1ccc(Sc2c3ccccc3nc3ccccc23)cc1	20000 nM	1960 nM	–	–
OCc1ccc(Sc2c3ccccc3nc3ccccc23)cc1	> 100000 nM	3330 nM	–	–
CC(=O)CCC(=O)Nc1cc(COC(=O)CCC(C)=O)cc(Nc2c3ccccc3nc3ccccc23)c1	< 1000 nM	15 nM	98 nM	IC50 [12]: 97 nM
CC(=O)CCC(=O)Nc1cc(CO)cc(Nc2c3ccccc3nc3ccccc23)c1	< 1000 nM	25 nM	45 nM	IC50 [12]: 70 nM
CC(=O)Nc1cc(CO)cc(Nc2c3ccccc3nc3ccccc23)c1	–	18 nM	28 nM	–
OCc1ccc(Oc2c3ccccc3nc3ccccc23)cc1	> 100000 nM	12800 nM	–	–
CNC(=O)OCc1ccc(Oc2c3ccccc3nc3ccccc23)cc1	20000 nM	680 nM	–	–
CC(C)NC(=O)OCc1ccc(Oc2c3ccccc3nc3ccccc23)cc1	20000 nM	1490 nM	–	–
CC(C)NC(=O)OCc1ccc(Sc2c3ccccc3nc3ccccc23)cc1	50000 nM	2830 nM	–	–
Nc1cc(CO)cc(Nc2c3ccccc3nc3ccccc23)c1	1000 nM	–	16 nM	IC50 [14]: 5 nM; IC50 [12]: 30 nM; IC50 [15]: 3790 nM; IC50 [16]: 1600 nM; IC50 [17]: 263 nM; IC50 [18]: 54 nM
COc1ccc2c(Sc3ccc(COC(=O)NC(C)C)cc3)c3ccccc3nc2c1	> 100000 nM	1550 nM	–	–
O=C(O)CCC(=O)Nc1cc(CO)cc(Nc2c3ccccc3nc3ccccc23)c1	20000 nM	5000 nM	330 nM	IC50 [12]: 1070 nM
CNC(=O)OCc1ccc(Oc2c3ccccc3nc3cc(OC)ccc23)cc1	50000 nM	950 nM	–	–
CC(=O)OCc1cc(N)cc(Nc2c3ccccc3nc3ccccc23)c1	–	28 nM	34 nM	–
COc1ccc2c(Oc3ccc(CO)cc3)c3ccccc3nc2c1	20000 nM	1040 nM	–	–
O=C(O)CCC(=O)Nc1cc(COC(=O)CCC(=O)O)cc(Nc2c3ccccc3nc3ccccc23)c1	> 100000 nM	4300 nM	990 nM	IC50 [12]: 1830 nM
